Results on 22 sequences are retold here after the EternaBench riboswitch data.

This series concerns MS2 coat protein. Nature of the series: apparent Kd, MS2 coat protein; higher = weaker binding; RNA-MaP array. The procedure, abridged:
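In Tris-HCl pH 7.5 buffer with KCl, MgCl2, BSA, DTT, tRNA and Tween20, with or without input ligand, fluorescently labeled MS2 coat protein at 1.5 nM to 3 μM was incubated at room temperature with designed RNAs. The RNAs had been transcribed on an Illumina sequencing chip from sequenced DNA templates, and incubation ran 0.8–1.5 h at the lowest to 10–20 min at the highest concentrations. Apparent Kd is the median of binding-curve fits for individual clusters. Designs measured on fewer than 10 clusters were excluded.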

Setting [1] is: designed as: ON switch for theophylline, no ligand.
The mark [2] stands for this setting: ligand present: theophylline, designed as: ON switch for theophylline.
Setting [3] is: designed as: OFF switch for flavin mononucleotide, no ligand.
[4] abbreviates: ligand present: flavin mononucleotide, designed as: OFF switch for flavin mononucleotide.
Setting [5] is: designed as: ON switch for flavin mononucleotide, no ligand.
Where [6] appears, read: ligand present: flavin mononucleotide, designed as: ON switch for flavin mononucleotide.

In the case of “CUUAUACAUGAGGAUCACCCAUGUGGUGAUACCAGCCACGAUCAAGGCCCUUGGCAGCACAAAGGGAAUAAUAUGAUUACAAAAC”, the apparent Kd (in general, the concentration giving half-maximal binding under the conditions of the assay) came out at 227 nM under setting [1] and 212 nM under setting [2].
Regarding “UGUGACCGCCAUUCUCGCGACAUGAGGAUCACCCAUGUUUCCAGAAGGCUCCAGGCUUGUGCUCGAGAGGAUAUGGGAAGAUUC”, the “apparent Kd” value reads like this: under setting [3], 28.4 nM; under setting [4], 26.5 nM.
“ACCCUGUGAGGAUAUAUGCGGUUUGAACCAGAUCAGAAAUAAUAGAAGGCACAUGAGGAUCACCCAUGUUUCUC”: the “apparent Kd” value is, setting by setting: under setting [3], 27.9 nM; under setting [4], 22.8 nM.
Turning to “GCGGAACAUGAGGAUCACCCAUGUAAGGAUAUCGUGAGGGAACGGCAGCAACACUGAUCGAGAAGGUACAGGGC”, the “apparent Kd” value by setting is: under setting [3], 23 nM; under setting [4], 36.4 nM.
For “CCUCACUUGAAGAAGGACAGCUUCGGUCACAUCGGAACAUGAGGAUCACCCAUGUGACGCGUGGUGUAGGAUAUUCGUAAGGCA” the same measures were 57.6 nM and 147 nM.
Regarding “GUUCAACGGUGAGGAUAUUGCAGUACGUACGCACAAGAAGGCACUCCAUAGCACAGGGUGCACAUGAGGAUCACCCAUGUGGUC”, the “apparent Kd” value was found to be 494 nM under setting [3] and 224 nM under setting [4].
On the same counts, the results for “GCGCCUCCCAAGGAUAUAACGCGUCUCUAAGGAUUAGAAGGUGGGACAUGAGGAUCACCCAUGUGACUCCUUUA” are 7.31 nM and 7.37 nM.
On to “UAACCAUGCAAAGGAUAUCCAAUACUAUGAGACGGAGAAGGUAGAAACAUGGAGAAUUCCUACAUGAGGAUCACCCAUGUUAGA”, for which the “apparent Kd” value under setting [3] stood at 387 nM and the “apparent Kd” value under setting [4] came to 245 nM.
Consider “GAAGAUCCGUAAGAUACCAGUGCAGAUCGGCACAUGAGGAUCACCCAUGUAAAGCAAGAACACCCUUGGCAGCUUUCGUAACAAC”, for which the “apparent Kd” value is 158 nM under setting [1] and 10.3 nM under setting [2].
Consider “CGCUAACAUGAGGAUCACCCAUGUGAGGAUAUUCGCGGCGGACCGGGCUUUGGCGCUCGAAGAAGGCACAACGG”, for which the “apparent Kd” value under setting [3] was 12.8 nM and the “apparent Kd” value under setting [4] turned out to be 24.5 nM.
For “AACAAACAUGAGGAUCACCCAUGUGAGGAUAUCAAGUCCAUACCCUAAGAGGGAGUUUUGAGAAGGCACGUGUA” the same measures were 11.2 nM and 15.1 nM.
On the same counts, the results for “GUAACGUGCAAAGGAUAUAUACAUGAGGAUCACCCAUGUCGGAAUGAGAUCAAGGUCGCUCGCCUAUAGAAGGUUGGCGCUACU” are 86.7 nM and 43.9 nM.
Consider “ACAGCAAACGUAGGAUAUGGGAGAACAUGAGGAUCACCCAUGUGGAAGUACGAGUUCGCUACAUACCAGAAGGACGAAAUCUAC”, for which the “apparent Kd” value reads like this: under setting [5], 156 nM; under setting [6], 35.8 nM.
As to “AGGGUACAUGAGGAUCACCCAUGUUAGGAUAUGUCCGGUACGGCCGCCGUACCAGGCAACAGAAGGAACACAGC”, the “apparent Kd” value under setting [3] came to 30.2 nM and the “apparent Kd” value under setting [4] is 26.2 nM.
“UGAUACAUGAGGAUCACCCAUGUUGAUCCCGAGAAGUCCGUAAGAAGGACAGACACGAUGGAUCUGUAGGAUAUUACGACGGAC”: the “apparent Kd” value runs as follows: under setting [3], 182 nM; under setting [4], 122 nM.
As for “UAACGCCCCUUAGGAUAUCCACGUAACCCCUCCCCCGUAAGUAGAAACAUGAGGAUCACCCAUGUGGAGAAGGAAGUGACCCGC”, the “apparent Kd” value runs as follows: under setting [3], 20.8 nM; under setting [4], 18.9 nM.
With “CCGCGCGUAGGAUAUACUAGUGUAUCAGUCGGUAUUGGAAAACAUGAGGAUCACCCAUGUAGAAGGACGCUAAU”, the “apparent Kd” value under setting [3] came out at 8.4 nM and the “apparent Kd” value under setting [4] turned out to be 10.5 nM.
For the sequence “UUAAUUCAGUGCCACAUGAGGAUCACCCAUGUCCAUACUCAAAAGGAUAUAUGCGGUUUCUAAGUAUAGAAGGUUUGUACACGA”, the “apparent Kd” value under setting [5] came to 130 nM and the “apparent Kd” value under setting [6] turned out to be 89 nM.
Consider “ACGAAUGUAGGAUAUACCAGUAGGAGAUGGGUAUCAGCACCACAUGAGGAUCACCCAUGUAGAAGGACACGUGA”, for which the “apparent Kd” value under setting [3] is 38.4 nM and the “apparent Kd” value under setting [4] turned out to be 40.3 nM.
“GGGACCACUCUUGGGCCGCUGACAUGAGGAUCACCCAUGUAUAGAAGGAGGGUGGCUAAUCACACCUAGGAUAUAUACAAGACU”: the “apparent Kd” value is, setting by setting: under setting [3], 12 nM; under setting [4], 11 nM.
In the case of “CGAUACCAUGGUCAGGAUAUGAAACAGCUGACAUGAGGAUCACCCAUGUGAUAGGCAGGUGGACUUCAGAAGGGACACAUACACCA”, the “apparent Kd” value by setting is: under setting [5], 184 nM; under setting [6], 50.2 nM.
As to “AUACAAUCAGGAUAUACUAGGCGAUAACAGAUUAUGACGUCACAUGAGGAUCACCCAUGUAGAAGGGAUCAGGA”, the “apparent Kd” value reads like this: under setting [3], 39.2 nM; under setting [4], 53.1 nM.
